The source of these data is ChEMBL document CHEMBL1221392, “Synthesis and cytotoxic potential of heterocyclic cyclohexanone analogues of curcumin” (Bioorg Med Chem, 2010).

Test [1] is described as follows: Inhibition of NF-kappaB activation in human K562 cells. The format is cell-based. An outline of the steps: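 K562 cells electroporated with 5 µg each of a 5× NF-κB-site firefly luciferase reporter and a Renilla phRG-TK plasmid per 2.5 × 10⁶ cells. After 24 h they were resuspended at 1 × 10⁶/ml in RPMI 1640 with 0.1% FCS. Cells were then incubated 30 min before a concentration series was added. Read-out by dual luciferase; IC₅₀ reported.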

The subject of test [2] is MDA-MB-231. As to the kind of experiment: Cytotoxicity against human MDA-MB-231 cells after 5 days by SRB assay. The conditions noted are these: MDA-MB-231, 5 days. For orientation: The SRB assay estimates cell density from bound dye.
The subject of another test is SK-BR-3. As to the kind of experiment: Cytotoxicity against human SKBR3 cells after 5 days by SRB assay. The conditions noted are these: SK-BR-3, 5 days.
The subject of a further test is MDA-MB-468. In words: Cytotoxicity against human MDA-MB-468 cells after 5 days by SRB assay. The following applies: MDA-MB-468, 5 days.
The test system of test [3] is MDA-MB-231. In words: Induction of apoptosis in human MDA-MB-231 cells assessed as increase in number of apoptotic cells at 2 to 3 uM after 18 hrs by FACScalibur flow cytometry. The format is functional. In general terms: A flow cytometer gives signals particle by particle.
Test [4] relates to MDA-MB-231. In words: Induction of apoptosis in human MDA-MB-231 cells assessed as increase in number of apoptotic cells at 2 to 3 uM after 36 hrs by FACScalibur flow cytometry. Type of test: functional.
Test [5] has as its system MDA-MB-231. As to the kind of experiment: Induction of apoptosis in human MDA-MB-231 cells assessed as increase in number of apoptotic cells at 1 uM by FACScalibur flow cytometry. The format is functional, cell-based. An outline of the steps: (§1)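 Cells seeded at 2 × 10⁵/well in DMEM/HamF12 with 5% FBS and antibiotics, then treated for 12, 18, 24 or 36 h against a 0.1% DMSO vehicle. Staining was Annexin-V-FLUOS/propidium iodide, read by flow cytometry, as apoptotic cells % of total. Mean ± SEM from three independent experiments in triplicate, two-way ANOVA with Bonferroni post-test.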

In test [6] the test system is MDA-MB-231. In words: Induction of apoptosis in human MDA-MB-231 cells assessed as increase in number of apoptotic cells at 2 uM by FACScalibur flow cytometry. The format is functional, cell-based. An outline of the steps: as §1

The source made the active and inactive calls. No cut-off for these calls is given here.

Turning to `COc1ccc(OC)c(/C=C2\CCC/C(=C\c3cc(OC)ccc3OC)C2=O)c1`, the IC50 – broadly, the midpoint of a concentration-inhibition curve – in test [1] was over 200000 nM. Also, the EC50 (commonly the concentration that produces a half-maximal response) in the test with MDA-MB-231 [2] is over 10000 nM.

For `Cn1cccc1/C=C1\CCC/C(=C\c2cccn2C)C1=O`, the concentration for half-maximal inhibition (IC50) in test [1] was over 200000 nM. In addition, the EC50 with MDA-MB-231 [2] was over 30000 nM.

In test [1], `O=C1/C(=C/c2ccnc(F)c2)CCC/C1=C\c1ccnc(F)c1` showed an IC50 of 2200 nM. In addition, a half-maximal effect with MDA-MB-231 [2] (EC50) was put at 3300 nM.

As to `CN1C2CCC1/C(=C\c1ccncc1)C(=O)/C2=C/c1ccncc1`, the results for the IC50 (in test [1]; in the test on SK-BR-3) were 1500 nM and 700 nM, respectively. Besides, the EC50 with MDA-MB-231 [2] was 1100 nM; with MDA-MB-468, 600 nM.

Regarding `O=C1/C(=C/c2cccs2)CCC/C1=C\c1cccs1` [TENYLIDONE], the IC50 in test [1] is over 200000 nM. The EC50 in the test with MDA-MB-231 [2] was over 30000 nM.

Take `O=C1/C(=C/c2cccnc2)CCC/C1=C\c1cccnc1`: the IC50 in test [1] was determined as 2500 nM. For the same compound, the Activity in the test on MDA-MB-231 [3] is under 20%. Besides, the EC50 in the test on MDA-MB-231 [2] is 1500 nM.

Take `O=C1/C(=C/c2ccncc2)CCC/C1=C\c1ccncc1`: the IC50 came out at 2500 nM in test [1] and 200 nM in the test on SK-BR-3. Besides, the Activity in the test on MDA-MB-231 [3] is given as under 20%; in the test on MDA-MB-231 [4], 40%. Moreover, the values for the EC50 in the test on MDA-MB-231 [2] and with MDA-MB-468 were 1100 nM and 1900 nM, respectively.

In test [1], `CN1C2CCC1/C(=C\c1cccnc1)C(=O)/C2=C/c1cccnc1` gave an IC50 of 4000 nM. The compound further showed an EC50 with MDA-MB-231 [2] of 12900 nM.

Consider `COc1cc(/C=C/C(=O)CC(=O)/C=C/c2ccc(O)c(OC)c2)ccc1O` [CURCUMIN], for which the results for the IC50 (in test [1]; in the test on SK-BR-3) were 15000 nM and 2400 nM, respectively. Moreover, the EC50 with MDA-MB-231 [2] came to 7600 nM; in the test with MDA-MB-468 it was 9700 nM.

In test [1], `COc1cc(/C=C2/C(=O)/C(=C/c3cc(OC)c(OC)c(OC)c3)C3CCC2N3C)cc(OC)c1OC` returned an IC50 of over 200000 nM. Besides, the EC50 with MDA-MB-231 [2] is over 30000 nM.

In the test with MDA-MB-231 [2], `COc1cc(/C=C2\CCC/C(=C\c3cc(OC)c(OC)c(OC)c3)C2=O)cc(OC)c1OC` displayed an EC50 of over 30000 nM.

Regarding `COc1cc(/C=C2\CCC/C(=C\c3ccc(O)c(OC)c3)C2=O)ccc1O` [CYCLOVALONE], the IC50 in test [1] turned out to be 10000 nM. In the test on MDA-MB-231 [2], the EC50 stood at 2600 nM.

In the case of `COc1cc(/C=C2\CN(C)C/C(=C\c3cc(OC)c(OC)c(OC)c3)C2=O)cc(OC)c1OC`, the figures for the IC50 (in test [1]; in the test on SK-BR-3) were 900 nM and 400 nM, respectively. In addition, the result in the test on MDA-MB-231 [5] was Active. Also, the EC50 in the test with MDA-MB-231 [2] and in the test with MDA-MB-468 was 300 nM throughout.

As to `O=C1/C(=C/c2cccnc2F)CCC/C1=C\c1cccnc1F`, in test [1], the IC50 was 3800 nM. In the test on MDA-MB-231 [2], this compound displayed a half-maximal effective concentration (EC50) of 3200 nM.

As for `CN1C/C(=C\c2ccncc2)C(=O)/C(=C/c2ccncc2)C1`, the IC50 in test [1] was found to be 1000 nM; in the test with SK-BR-3 it was 600 nM. In addition, the outcome with MDA-MB-231 [6] was Active. The results for the 50% effective concentration (EC50) in the test with MDA-MB-231 [2] and with MDA-MB-468 were 800 nM and 500 nM, respectively.

As for `Cn1ccnc1/C=C1\CCC/C(=C\c2nccn2C)C1=O`, half-maximal inhibition in test [1] (IC50) required 48000 nM. A half-maximal effect with MDA-MB-231 [2] (EC50) was put at 1900 nM.

`CN1C/C(=C\c2cccnc2)C(=O)/C(=C/c2cccnc2)C1` gave an IC50 in test [1] of 800 nM. Further, in the test with MDA-MB-231 [2], the EC50 worked out at 2100 nM.

`COc1ccc(OC)c(/C=C2\CN(C)C/C(=C\c3cc(OC)ccc3OC)C2=O)c1`: the IC50 was found to be 6300 nM in test [1] and 1100 nM in the test with SK-BR-3. Besides, the EC50 with MDA-MB-231 [2] and in the test with MDA-MB-468 was 1100 nM each time.

Compound `COc1cc(F)c(/C=C2\CN(C)C/C(=C\c3cc(OC)c(OC)cc3F)C2=O)cc1OC` displayed an IC50 in test [1] of 4000 nM. This compound yielded an EC50 in the test on MDA-MB-231 [2] of 3800 nM.

Regarding `CN1C/C(=C\c2nccn2C)C(=O)/C(=C/c2nccn2C)C1`, in test [1], it took 47000 nM to reach half-maximal inhibition (IC50). In addition, in the test on MDA-MB-231 [2], the EC50 is over 30000 nM.

For `CN1C/C(=C\c2cccs2)C(=O)/C(=C/c2cccs2)C1`, the IC50 in test [1] is over 200000 nM. In the test on MDA-MB-231 [2], the EC50 was over 30000 nM.

Compound `O=C1/C(=C/c2cccnc2)CC/C1=C\c1cccnc1` gave an IC50 in test [1] of 34000 nM. In addition, the EC50 with MDA-MB-231 [2] came to 8600 nM.
